In ChEMBL document CHEMBL4184294, “A small group of sulfated benzofurans induces steady-state submaximal inhibition of thrombin” (Bioorg Med Chem Lett, 2018):
The source made the active and inactive calls. The rule behind the calls is not given here.

How the values were obtained:
Prothrombin [1] = target: T1, Prothrombin (Homo sapiens, UniProt P00734); assay: Partial allosteric inhibition of human thrombin at 300 uM using spectrozyme TH as substrate pretreated for 10 mins followed by substrate addition by spectrophotometric method relative to control
Prothrombin [2] = target: T1, Prothrombin; assay: Partial allosteric inhibition of human thrombin using spectrozyme TH as substrate pretreated for 10 mins followed by substrate addition by spectrophotometric method
In short: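 Chromogenic substrate hydrolysis by thrombin read spectrophotometrically in 20 mM Tris-HCl pH 7.4 with […], 100 mM NaCl and 0.1% PEG 8000 at 25 °C. Sigmoidal fits gave IC50 and efficacy (ΔY). Errors ±1 S.E.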

Prothrombin [3] = target: T1, Prothrombin; assay: Binding affinity to human fluorescence labelled FPRCK-alpha thrombin by fluorimetric method
In short: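 Fluorescein-tagged FPRCK-thrombin titrated with inhibitor at pH 7.4 and 25 °C. Fluorescence decrease recorded ([…]). KD obtained by nonlinear fit to a quadratic equation.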

Prothrombin [4] = target: T1, Prothrombin; assay: Binding affinity to wild-type thrombin (unknown origin) by intrinsic fluorescence method
In short: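 Intrinsic fluorescence titration of wild-type plasma thrombin at pH 7.4 and 25 °C. KD derived from the fluorescence change.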

Prothrombin [5] = target: T1, Prothrombin; assay: Inhibition of human thrombin using spectrozyme TH as substrate pretreated for 10 mins followed by substrate addition measured in absence of exosite 1 competitor hirudine peptide by spectrophotometric method
In short: (§1)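 Residual thrombin activity read as Spectrozyme TH hydrolysis in 20 mM Tris-HCl pH 7.4 with 100 mM NaCl, 2.5 mM CaCl2 and 0.1% PEG8000 at 25 °C. Exosite competitors varied: hirudin peptide 0–50 nM or 0–30 nM; UFH 0–50 μM. Apparent IC50 obtained from a logistic fit.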

Prothrombin [6] = target: T1, Prothrombin; assay: Inhibition of human thrombin using spectrozyme TH as substrate pretreated for 10 mins followed by substrate addition measured in presence of 5 uM exosite 1 competitor hirudine peptide by spectrophotometric method; settings: in the assay text read “5 nM” for “5 uM”; in short: as §1
Prothrombin [7] = target: T1, Prothrombin; assay: Inhibition of human thrombin using spectrozyme TH as substrate pretreated for 10 mins followed by substrate addition measured in presence of 15 uM exosite 1 competitor hirudine peptide by spectrophotometric method; settings: in the assay text read “15 nM” for “15 uM”; in short: as §1
Prothrombin [8] = target: T1, Prothrombin; assay: Inhibition of human thrombin using spectrozyme TH as substrate pretreated for 10 mins followed by substrate addition measured in presence of 30 uM exosite 1 competitor hirudine peptide by spectrophotometric method; settings: in the assay text read “30 nM” for “30 uM”; in short: as §1
Prothrombin [9] = target: T1, Prothrombin; assay: Inhibition of human thrombin using spectrozyme TH as substrate pretreated for 10 mins followed by substrate addition measured in absence of exosite 2 competitor unfractionated heparin by spectrophotometric method; in short: as §1
Prothrombin [10] = target: T1, Prothrombin; assay: Inhibition of human thrombin using spectrozyme TH as substrate pretreated for 10 mins followed by substrate addition measured in presence of 10 uM exosite 2 competitor unfractionated heparin by spectrophotometric method; in short: as §1
Prothrombin [11] = target: T1, Prothrombin; assay: Inhibition of human thrombin using spectrozyme TH as substrate pretreated for 10 mins followed by substrate addition measured in presence of 20 uM exosite 2 competitor unfractionated heparin by spectrophotometric method; in short: as §1
Prothrombin [12] = target: T1, Prothrombin; assay: Inhibition of human thrombin using spectrozyme TH as substrate pretreated for 10 mins followed by substrate addition measured in presence of 50 uM exosite 2 competitor unfractionated heparin by spectrophotometric method; in short: as §1
Prothrombin [13] = target: T1, Prothrombin; assay: Non competitive inhibition of human thrombin assessed as reduction in substrate Vmax at 40 uM using varying levels of spectrozyme TH as substrate measured after 10 mins by Michaelis-Menten plot analysis relative to control
Prothrombin [14] = target: T1, Prothrombin; assay: Ratio of IC50(app) for inhibition of human thrombin using spectrozyme TH as substrate in presence of exosite 2 competitor unfractionated heparin to IC50(app) for inhibition of human thrombin using spectrozyme TH as substrate in absence of exosite 2 competitor unfractionated heparin
Prothrombin [15] = target: T1, Prothrombin; assay: Inhibition of recombinant thrombin R93A mutant (unknown origin) at 0.02 to 200 uM using spectrozyme TH as substrate pretreated for 10 mins followed by substrate addition by spectrophotometric method
In short: (§2)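 Recombinant wild-type and Ala-mutant thrombins assayed by Spectrozyme TH hydrolysis at pH 7.4 and 25 °C. IC50 derived for each mutant.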

[16] = tested on: Prothrombin (Homo sapiens), P00734 [R97A]; assay: Inhibition of recombinant thrombin R97A mutant (unknown origin) at 0.02 to 200 uM using spectrozyme TH as substrate pretreated for 10 mins followed by substrate addition by spectrophotometric method; in short: as §2
Prothrombin [17] = target: T1, Prothrombin; assay: Inhibition of recombinant thrombin R101A mutant (unknown origin) at 0.02 to 200 uM using spectrozyme TH as substrate pretreated for 10 mins followed by substrate addition by spectrophotometric method; in short: as §2
Prothrombin [18] = target: T1, Prothrombin; assay: Inhibition of recombinant thrombin R126A mutant (unknown origin) at 0.02 to 200 uM using spectrozyme TH as substrate pretreated for 10 mins followed by substrate addition by spectrophotometric method; in short: as §2
Prothrombin [19] = target: T1, Prothrombin; assay: Inhibition of recombinant thrombin R165A mutant (unknown origin) at 0.02 to 200 uM using spectrozyme TH as substrate pretreated for 10 mins followed by substrate addition by spectrophotometric method; in short: as §2
Prothrombin [20] = target: T1, Prothrombin; assay: Inhibition of recombinant thrombin K169A mutant (unknown origin) at 0.02 to 200 uM using spectrozyme TH as substrate pretreated for 10 mins followed by substrate addition by spectrophotometric method; in short: as §2
Prothrombin [21] = target: T1, Prothrombin; assay: Inhibition of recombinant thrombin R173A mutant (unknown origin) at 0.02 to 200 uM using spectrozyme TH as substrate pretreated for 10 mins followed by substrate addition by spectrophotometric method; in short: as §2
Prothrombin [22] = target: T1, Prothrombin; assay: Inhibition of recombinant thrombin R175A mutant (unknown origin) at 0.02 to 200 uM using spectrozyme TH as substrate pretreated for 10 mins followed by substrate addition by spectrophotometric method; in short: as §2
Prothrombin [23] = target: T1, Prothrombin; assay: Inhibition of recombinant thrombin R233A mutant (unknown origin) at 0.02 to 200 uM using spectrozyme TH as substrate pretreated for 10 mins followed by substrate addition by spectrophotometric method; in short: as §2
Prothrombin [24] = target: T1, Prothrombin; assay: Inhibition of recombinant thrombin K235A mutant (unknown origin) at 0.02 to 200 uM using spectrozyme TH as substrate pretreated for 10 mins followed by substrate addition by spectrophotometric method; in short: as §2
Prothrombin [25] = target: T1, Prothrombin; assay: Inhibition of recombinant thrombin K236A mutant (unknown origin) at 0.02 to 200 uM using spectrozyme TH as substrate pretreated for 10 mins followed by substrate addition by spectrophotometric method; in short: as §2
Prothrombin [26] = target: T1, Prothrombin; assay: Partial allosteric inhibition of thrombin (unknown origin) assessed as reduction in enzyme-mediated fibrinogen cleavage at 0.5 to 150 uM pretreated for 10 mins followed by fibrinogen addition measured after 1 min by SDS-PAGE analysis relative to control
In short: (§3)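 Cleavage of human fibrinogen (4.7 μM) by 6 nM thrombin with inhibitor at 0 to 150 μM. Products resolved by PAGE.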

Prothrombin [27] = target: T1, Prothrombin; assay: Non-competitive inhibition of human thrombin assessed as reduction in substrate Vmax using varying levels of spectrozyme TH as substrate measured after 10 mins by Michaelis-Menten plot analysis
Prothrombin [28] = target: T1, Prothrombin; assay: Partial allosteric inhibition of thrombin (unknown origin) assessed as reduction in enzyme-mediated fibrinogen cleavage pretreated for 10 mins followed by fibrinogen addition measured after 1 min by SDS-PAGE analysis relative to control; in short: as §3
Prothrombin [29] = target: T1, Prothrombin; assay: Inhibition of thrombin (unknown origin)
Prothrombin [30] = target: T1, Prothrombin; assay: Partial allosteric inhibition of human thrombin using […] as substrate measured after 1 min by fibrometric method
Prothrombin [31] = target: T1, Prothrombin; assay: Mixed-type inhibition of human thrombin assessed as reduction in substrate Vmax at 40 uM using varying levels of spectrozyme TH as substrate measured after 10 mins by Michaelis-Menten plot analysis relative to control
Prothrombin [32] = target: T1, Prothrombin; assay: Mixed-type inhibition of human thrombin assessed as reduction in substrate Vmax using varying levels of spectrozyme TH as substrate measured after 10 mins by Michaelis-Menten plot analysis

inhibition (Prothrombin [1]) [%]	Efficacy (Prothrombin [2]) [%]	IC50 (Prothrombin [2]) [nM]	Kd (Prothrombin [3]) [nM]	IC50 (Prothrombin [5]) [nM]	IC50 (Prothrombin [6]) [nM]	IC50 (Prothrombin [7]) [nM]	IC50 (Prothrombin [8]) [nM]	IC50 (Prothrombin [9]) [nM]	IC50 (Prothrombin [10]) [nM]	IC50 (Prothrombin [11]) [nM]	IC50 (Prothrombin [12]) [nM]	inhibition (Prothrombin [19])	inhibition (Prothrombin [20])	inhibition (Prothrombin [22])	inhibition (Prothrombin [23])	inhibition (Prothrombin [25])	inhibition (Prothrombin [26]) [%]	inhibition (Prothrombin [28])	Molecule	further results
> 50	58	1800	3700	1300	2700	1600	1500	1300	3300	3400	14500	Active	Active	Active	Active	Active	70	Dose-dependent effect	CCOC(=O)c1c(C)oc2cc(OCCc3ccccc3)c(OCc3oc4cc(OC)c(OS(=O)(=O)O)cc4c3C(=O)OCC)cc12	Kd (Prothrombin [4]): 2800 nM; fold change (FC) (Prothrombin [13]): 2; Ratio IC50 (Prothrombin [14]): 11; inhibition (Prothrombin [15]): Active; inhibition [16]: Active; inhibition (Prothrombin [17]): Active; inhibition (Prothrombin [18]): Active; inhibition (Prothrombin [21]): Active; inhibition (Prothrombin [24]): Active; inhibition (Prothrombin [27]): Dose-dependent effect
–	–	–	–	–	–	–	–	–	–	–	–	–	–	–	–	–	–	–	CCOC(=O)c1c(C)oc2cc(OC(=O)c3ccc(OC)cc3)c(OS(=O)(=O)O)cc12	Efficacy (Prothrombin [29]): 54%
–	–	–	–	–	–	–	–	–	–	–	–	–	–	–	–	–	–	–	H-PEHPAETEYDSLYPEDDL-OH	IC50 (Prothrombin [30]): 130000 nM
> 50	90	3600	1000	2000	2600	3600	2900	2000	2700	2800	2600	inactive	inactive	inactive	inactive	inactive	> 90	Dose-dependent effect	CCOC(=O)c1c(C)oc2cc(OCc3ccccc3)c(OCc3oc4cc(OCC5CCCCC5)c(OS(=O)(=O)O)cc4c3C(=O)OCC)cc12	fold change (FC) (Prothrombin [31]): 2; inhibition (Prothrombin [32]): Dose-dependent effect
